From ChEMBL document CHEMBL1126752, “Synthesis and biological activity of cis-(3aR)-(-)-2,3,3a,4,5,9b-hexahydro- 3-propyl-1H-benz[e]indole-9-carboxamide: a potent and selective 5-HT1A receptor agonist with good oral availability” (J Med Chem, 1993)
One block for each molecule: values may come before it. Active and inactive are the calls of the source. The rule behind the calls is not given here.

Legend:
Rattus norvegicus [1] = assay: 5-HTP accumulation in corpus striatum of reserpinized rats following subcutaneous administration at highest dose tested (50 umol/kg); Inactive; assay type: functional, organism-based
Rattus norvegicus [2] = assay: 5-HTP accumulation in hemispheres of reserpinized rats following subcutaneous administration at highest dose tested (50 umol/kg); Inactive; assay type: functional, organism-based
Rattus norvegicus [3] = assay: 5-HTP accumulation in limbic system of reserpinized rats following subcutaneous administration at highest dose tested (50 umol/kg); Inactive; assay type: functional, organism-based
Rattus norvegicus [4] = assay: DOPA accumulation in corpus striatum of reserpinized rats following subcutaneous administration at highest dose tested (50 umol/kg); Inactive; assay type: functional, organism-based
Rattus norvegicus [5] = assay: DOPA accumulation in hemispheres of reserpinized rats following subcutaneous administration at highest dose tested (50 umol/kg); Inactive; assay type: functional, organism-based
Rattus norvegicus [6] = assay: DOPA accumulation in limbic system of reserpinized rats following subcutaneous administration at highest dose tested (50 umol/kg); Inactive; assay type: functional, organism-based
Rattus norvegicus [7] = species on record: Rattus norvegicus; assay: Compound was tested for gross behavioral response in rats; no change; assay type: functional, organism-based
Rattus norvegicus [8] = species on record: Rattus norvegicus; assay: Compound was tested for gross behavioral response in rats; partial 5-HT syndrome; assay type: functional, organism-based
[9] = biological target: T1, 5-hydroxytryptamine receptor 1A (Homo sapiens, UniProt P08908); assay: Binding affinity against [3H]8-OH-DPAT-labeled 5-hydroxytryptamine 1A receptor sites in cloned CHO cells; assay type: cell-based
T1 sequence (P08908 whole entry): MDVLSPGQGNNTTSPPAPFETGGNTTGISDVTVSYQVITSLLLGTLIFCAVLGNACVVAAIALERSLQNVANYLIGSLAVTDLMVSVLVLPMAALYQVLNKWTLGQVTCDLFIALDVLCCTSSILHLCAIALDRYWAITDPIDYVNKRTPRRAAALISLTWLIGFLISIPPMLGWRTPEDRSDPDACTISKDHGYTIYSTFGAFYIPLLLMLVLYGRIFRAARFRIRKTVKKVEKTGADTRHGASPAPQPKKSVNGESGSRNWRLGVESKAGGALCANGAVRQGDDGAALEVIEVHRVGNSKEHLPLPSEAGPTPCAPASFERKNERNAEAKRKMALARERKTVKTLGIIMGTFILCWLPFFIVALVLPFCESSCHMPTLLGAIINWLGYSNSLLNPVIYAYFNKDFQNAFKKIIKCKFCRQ
Summary of the method: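 Competition binding against [3H]-8-OH-DPAT (85 Ci/mmol, 1.2 nM) using 11 dilutions of test compound. Receptor was cloned mammalian 5-HT1A expressed in CHO-K1 cells. IC50 from a one-site nonlinear least-squares fit, converted to Ki by Cheng-Prusoff. Ki reported ±SEM.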

Mus musculus [10] = assay: Swimming activity of the treated mice/control mice at 39 umol/kg, sc; assay type: functional
Mus musculus [11] = assay: Swimming activity of the treated mice/control mice at 12 umol/kg, sc; assay type: functional
Rattus norvegicus [12] = assay: In vivo motor activity at 50 umol/kg (sc) in male rats expressed as accumulated counts/30 min; assay type: functional
[13] = Half-life time in rats; assay type: ADME, organism-based; details: rat, in vivo
Summary of the method: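 Male Sprague-Dawley rats (300 g) sampled from arterial catheters 24 h after surgery over 10-24 h. Dosing was 5 µmol/kg iv and 40 µmol/kg po, with oral rats fasted 18 h. Parent drug in blood measured by GC/MS after pH 11 dichloromethane extraction with internal standard, samples run in duplicate. Availability from po/iv AUC ratio (n = 4).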

Felis catus [14] = assay: Maximum decrease in blood pressure observed following 1 mg/kg dose in anesthetized cat; assay type: functional; design: unit not given here
Summary of the method: (§1)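 Adult cats (2.5-4.0 kg) anesthetized with ketamine 11 mg/kg im then chloralose 80 mg/kg iv. Animals paralyzed with gallamine, ventilated, and kept at 37-38 °C. Blood pressure recorded via femoral artery. Sympathetic activity quantified by cumulative integration. Increasing doses given iv cumulatively at 20-min intervals.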

Felis catus [15] = assay: Maximum decrease in sympathetic nerve discharge in anesthetized cat.; assay type: functional; summary of the method: as §1
Felis catus [16] = assay: Percent arterial blood pressure at sympathetic nerve discharge in anesthetized cat; assay type: functional; summary of the method: as §1
Felis catus [17] = assay: Inhibition of sympathetic nerve discharge (SND) in anesthetized cat; assay type: functional; summary of the method: as §1
Mus musculus [18] = assay: Swimming activity of the treated mice/control mice at 1.2 umol/kg, sc; assay type: functional
Mus musculus [19] = assay: Swimming activity of the treated mice/control mice at 12 umol/kg, sc (p < 0.001); assay type: functional
Mus musculus [20] = assay: Swimming activity of the treated mice/control mice at 3.9 umol/kg, sc (p < 0.001); assay type: functional
Rattus norvegicus [21] = assay: 5-HTP accumulation in corpus striatum of reserpinized rats following peroral administration; assay type: functional; details: po
Rattus norvegicus [22] = species on record: Rattus norvegicus; assay: Inhibition of 5-HT1A cell firing in rats; assay type: functional
Summary of the method: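 Male Sprague-Dawley rats (280-330 g) under chloral hydrate anesthesia (400 mg/kg ip), drug given iv via femoral vein in distilled water. Dorsal raphe serotonergic neurons recorded extracellularly and confirmed histologically by dye deposit. Firing rate followed by integrated ratemeter.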

Rattus norvegicus [23] = assay: 5-HTP accumulation in corpus striatum of reserpinized rats following subcutaneous administration.; assay type: functional; details: sc
Rattus norvegicus [24] = assay: 5-HTP accumulation in hemispheres of reserpinized rats following peroral administration; assay type: functional; details: po
Rattus norvegicus [25] = assay: 5-HTP accumulation in hemispheres of reserpinized rats following subcutaneous administration.; assay type: functional; details: sc
Rattus norvegicus [26] = assay: 5-HTP accumulation in limbic system of reserpinized rats following peroral administration; assay type: functional; details: po
Rattus norvegicus [27] = assay: 5-HTP accumulation in limbic system of reserpinized rats following subcutaneous administration; assay type: functional; details: sc
Rattus norvegicus [28] = assay: In vivo motor activity at 12.5 umol/kg (po) in male rats expressed as accumulated counts/30 min (p < 0.001); assay type: functional
Rattus norvegicus [29] = assay: In vivo motor activity at 12.5 umol/kg (sc) in male rats expressed as accumulated counts/30 min (p < 0.001); assay type: functional
Mus musculus [30] = assay: Effect on hypothermia in mice following peroral administration; details: po
Mus musculus [31] = assay: Effect on hypothermia in mice following subcutaneous administration; details: sc
Mus musculus [32] = assay: Swimming activity of the treated mice/control mice at 39 umol/kg, sc (p < 0.001); assay type: functional
Rattus norvegicus [33] = assay: 5-HTP accumulation in corpus striatum of reserpinized rats following subcutaneous administration; assay type: functional; details: sc
Rattus norvegicus [34] = assay: 5-HTP accumulation in hemispheres of reserpinized rats following subcutaneous administration; assay type: functional; details: sc
Rattus norvegicus [35] = assay: In vivo motor activity at 50 umol/kg (sc) in male rats expressed as accumulated counts/30 min (p < 0.01); assay type: functional
Mus musculus [36] = assay: Swimming activity of the treated mice/control mice at 39 umol/kg, sc (p < 0.01); assay type: functional
Mus musculus [37] = assay: Swimming activity of the treated mice/control mice at 6.6 umol/kg, sc; assay type: functional
Rattus norvegicus [38] = assay: DOPA accumulation in limbic system of reserpinized rats following peroral administration at highest dose tested (50 umol/kg); Partially active; assay type: functional, organism-based
Rattus norvegicus [39] = assay: DOPA accumulation in corpus striatum of reserpinized rats following peroral administration at highest dose tested (50 umol/kg); Inactive; assay type: functional, organism-based
Rattus norvegicus [40] = assay: DOPA accumulation in hemispheres of reserpinized rats following peroral administration at highest dose tested (50 umol/kg); Inactive; assay type: functional, organism-based
Rattus norvegicus [41] = assay: In vivo motor activity at 5 umol/kg (sc) in male rats expressed as accumulated counts/30 min (p < 0.001); assay type: functional
Rattus norvegicus [42] = assay: In vivo motor activity at 50 umol/kg (po) in male rats expressed as accumulated counts/30 min (p < 0.001); assay type: functional
Rattus norvegicus [43] = species on record: Rattus norvegicus; assay: Compound was tested for gross behavioral response in rats; full-blown 5-HT syndrome; assay type: functional, organism-based

SMILES: CCCN1CCC2c3c(cccc3C(N)=O)CC[C@@H]21 (single isomer, unassigned; (+)-3b) [listing 1 of 2 here]
ED50 (Rattus norvegicus [1]): inactive
ED50 (Rattus norvegicus [2]): inactive
ED50 (Rattus norvegicus [3]): inactive
ED50 (Rattus norvegicus [4]): inactive
ED50 (Rattus norvegicus [5]): inactive
ED50 (Rattus norvegicus [6]): inactive
Response (Rattus norvegicus [7]): inactive

SMILES: CCCN1CCC2c3c(cccc3C(N)=O)CC[C@@H]21 (single isomer, unassigned; (+)-3a) [listing 1 of 2 here]
ED50 (Rattus norvegicus [4]): inactive
ED50 (Rattus norvegicus [5]): inactive
ED50 (Rattus norvegicus [6]): inactive
Response (Rattus norvegicus [8]): Partially active

SMILES: O=C(NCCN1CCN(c2cccc3c2OCC(CO)O3)CC1)c1ccc(F)cc1 (single isomer, unassigned; (+))
Ki [9]: 2.9 nM
Max decrease (Felis catus [14]): 55
Max decrease (Felis catus [15]): 2
BP (Felis catus [16]): 79%
ED50 (Felis catus [17]): 0.14 µmol/kg
Swimming activity (Mus musculus [36]): 3.3
Swimming activity (Mus musculus [37]): 0.6
ED50 (Rattus norvegicus [38]): Weak activity
ED50 (Rattus norvegicus [21]): 0.27 µmol/kg
ED50 (Rattus norvegicus [33]): 0.55 µmol/kg
ED50 (Rattus norvegicus [22]): 0.16 µmol/kg
ED50 (Rattus norvegicus [24]): 0.36 µmol/kg
ED50 (Rattus norvegicus [34]): 0.63 µmol/kg
ED50 (Rattus norvegicus [26]): 0.36 µmol/kg
ED50 (Rattus norvegicus [27]): 0.63 µmol/kg
ED50 (Rattus norvegicus [39]): inactive
ED50 (Rattus norvegicus [4]): inactive
ED50 (Rattus norvegicus [40]): inactive
ED50 (Rattus norvegicus [5]): inactive
ED50 (Rattus norvegicus [6]): inactive
Accumulated counts/30 min (Rattus norvegicus [41]): 84
Accumulated counts/30 min (Rattus norvegicus [42]): 135
Response (Rattus norvegicus [43]): Active
ED50 (Mus musculus [30]): 1.6 µmol/kg
ED50 (Mus musculus [31]): 0.16 µmol/kg

Continued, in another order:

Ki [9]: > 1440 nM
SMILES: CCCN1CCC2c3c(cccc3C(N)=O)CC[C@@H]21 (single isomer, unassigned; (+)-3b) [listing 2 of 2 here]
Swimming activity (Mus musculus [10]): 1.1
Swimming activity (Mus musculus [11]): 1.2
Accumulated counts/30 min (Rattus norvegicus [12]): 9

Ki [9]: 1.9 nM
half-life [13]: 2 h
SMILES: CCCN1CC[C@H]2c3c(cccc3C(N)=O)CC[C@H]21 (stereo in doubt; (-)-3a)
Max decrease (Felis catus [14]): 52
Max decrease (Felis catus [15]): 0
BP (Felis catus [16]): 83%
ED50 (Felis catus [17]): 0.049 µmol/kg
Swimming activity (Mus musculus [10]): 1.1
Swimming activity (Mus musculus [18]): 1.5
Swimming activity (Mus musculus [19]): 7.1
Swimming activity (Mus musculus [20]): 4.7
ED50 (Rattus norvegicus [21]): < 0.2 µmol/kg
ED50 (Rattus norvegicus [22]): 0.023 µmol/kg
ED50 (Rattus norvegicus [23]): 0.07 µmol/kg
ED50 (Rattus norvegicus [24]): 0.28 µmol/kg
ED50 (Rattus norvegicus [25]): 0.32 µmol/kg
ED50 (Rattus norvegicus [26]): 0.23 µmol/kg
ED50 (Rattus norvegicus [27]): 0.28 µmol/kg
Accumulated counts/30 min (Rattus norvegicus [28]): 173
Accumulated counts/30 min (Rattus norvegicus [29]): 249
ED50 (Mus musculus [30]): 2.8 µmol/kg
ED50 (Mus musculus [31]): 0.4 µmol/kg

Ki [9]: 17 nM
SMILES: CCCN1CCC2c3c(cccc3C(N)=O)CC[C@@H]21 (single isomer, unassigned; (+)-3a) [listing 2 of 2 here]
Swimming activity (Mus musculus [18]): 1
Swimming activity (Mus musculus [19]): 4.7
Swimming activity (Mus musculus [20]): 4
Swimming activity (Mus musculus [32]): 8.3
ED50 (Rattus norvegicus [33]): 1.6 µmol/kg
ED50 (Rattus norvegicus [22]): > 1.2 µmol/kg
ED50 (Rattus norvegicus [34]): 5.2 µmol/kg
ED50 (Rattus norvegicus [27]): 1.8 µmol/kg
Accumulated counts/30 min (Rattus norvegicus [35]): 17
ED50 (Mus musculus [30]): 28 µmol/kg
ED50 (Mus musculus [31]): 8.9 µmol/kg
